{"source": "ChEMBL document CHEMBL1649119", "about": "“Daptomycin pharmacokinetics in adult oncology patients with neutropenic fever” (Antimicrob Agents Chemother, 2009)", "key": {"[1]": {"test": "Plasma concentration in nonobese adult human at 4 mg/kg, iv administered as single dose 30 mins infusion measured after 24 hrs", "assay_type": "ADME, organism-based", "design": "dose 4 mg/kg, route intravenous"}, "[2]": {"test": "Cmax in adult human with hepatic impairment at 6 mg/kg, iv administered as single dose 30 mins infusion", "assay_type": "ADME, organism-based", "design": "dose 6 mg/kg, route intravenous", "conditions": "in vivo"}, "[3]": {"test": "Cmax in nonobese human at 4 mg/kg, iv administered as single dose 30 mins infusion", "assay_type": "ADME, organism-based", "design": "dose 4 mg/kg, route intravenous", "conditions": "in vivo"}, "[4]": {"test": "Unbound fraction in healthy human plasma at 8 mg/kg, iv administered as 30 mins infusion every 24 hrs measured on day 7", "assay_type": "ADME, organism-based", "design": "dose 8 mg/kg, route intravenous"}, "[5]": {"test": "Plasma protein binding in human after 2 hrs", "assay_type": "ADME, cell-free", "conditions": "read-out: PPB (converted)", "method_in_brief": "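Neutropenic-fever oncology patients received 6 mg/kg IV daptomycin; serum was drawn 0.5, 2 and 8 h after the end of infusion. Free drug was obtained by ultrafiltration (30,000-MW cutoff) and quantified by HPLC against a saline-matrix curve of 0.25–100 μg/ml, with total plasma drug also measured. Percent bound was (total − free)/total × 100; results are given as mean ± SD.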"}, "[6]": {"test": "Apparent volume of distribution during terminal phase in healthy human subjects at 10 mg/kg, iv administered as 30 mins infusion every 24 hrs measured on day 4", "assay_type": "ADME, organism-based", "design": "dose 10 mg/kg, route intravenous", "conditions": "in vivo"}, "[7]": {"test": "Apparent volume of distribution during terminal phase in healthy human subjects at 8 mg/kg, iv administered as 30 mins infusion every 24 hrs measured on day 4", "assay_type": "ADME, organism-based", "design": "dose 8 mg/kg, route intravenous", "conditions": "in vivo"}, "[8]": {"test": "Apparent volume of distribution during terminal phase in healthy human subjects at 6 mg/kg, iv administered as 30 mins infusion every 24 hrs measured on day 4", "assay_type": "ADME, organism-based", "design": "dose 6 mg/kg, route intravenous", "conditions": "in vivo"}, "[9]": {"test": "Apparent volume of distribution during terminal phase in healthy human subjects at 12 mg/kg, iv administered as 30 mins infusion every 24 hrs measured on day 1", "assay_type": "ADME, organism-based", "design": "dose 12 mg/kg, route intravenous", "conditions": "in vivo"}, "[10]": {"test": "AUC (0 to infinity) in healthy adult human at 6 mg/kg, iv administered as single dose 30 mins infusion", "assay_type": "ADME, organism-based", "design": "dose 6 mg/kg, route intravenous, time infinity", "conditions": "plasma"}, "[11]": {"test": "AUC (0 to infinity) in nonobese human at 4 mg/kg, iv administered as single dose 30 mins infusion", "assay_type": "ADME, organism-based", "design": "time infinity, dose 4 mg/kg, route intravenous", "conditions": "plasma"}, "[12]": {"test": "AUC (0 to infinity) in young healthy human at 4 mg/kg, iv administered as single dose 30 mins infusion", "assay_type": "ADME, organism-based", "design": "dose 4 mg/kg, route intravenous, time infinity", "conditions": "plasma"}, "[13]": {"test": "AUC (0 to infinity) in healthy human subjects at 8 mg/kg, iv administered as 30 mins infusion every 24 hrs measured on day 1", "assay_type": "ADME, organism-based", "design": "time infinity, dose 8 mg/kg, route intravenous", "conditions": "plasma"}, "[14]": {"test": "AUC (0 to infinity) in healthy human at 8 mg/kg, iv administered as 30 mins infusion every 24 hrs measured on day 7", "assay_type": "ADME, organism-based", "design": "dose 8 mg/kg, route intravenous, time infinity", "conditions": "plasma"}, "[15]": {"test": "AUC (0 to infinity) in healthy human at 6 mg/kg, iv administered as 30 mins infusion every 24 hrs measured on day 7", "assay_type": "ADME, organism-based", "design": "time infinity, dose 6 mg/kg, route intravenous", "conditions": "plasma"}, "[16]": {"test": "Cmax in healthy human subjects at 10 mg/kg, iv administered as 30 mins infusion every 24 hrs measured on day 14", "assay_type": "ADME, organism-based", "design": "dose 10 mg/kg, route intravenous", "conditions": "in vivo"}, "[17]": {"test": "Cmax in healthy human at 4 mg/kg, iv administered as 30 mins infusion every 24 hrs measured on day 7", "assay_type": "ADME, organism-based", "design": "dose 4 mg/kg, route intravenous", "conditions": "in vivo"}, "[18]": {"test": "Drug excretion in morbidly obese adult human urine assessed as unchanged drug at 4 mg/kg, iv administered as single dose 30 mins infusion", "assay_type": "ADME, organism-based", "design": "dose 4 mg/kg, route intravenous", "conditions": "read-out: Drug uptake"}, "[19]": {"test": "Mean residence time in old healthy human at 4 mg/kg, iv administered as single dose 30 mins infusion", "assay_type": "ADME, organism-based", "design": "dose 4 mg/kg, route intravenous", "conditions": "in vivo"}, "[20]": {"test": "Volume of distribution at steady state in adult human subjects at 6 mg/kg, iv administered as single dose 30 mins infusion", "assay_type": "ADME, organism-based", "design": "dose 6 mg/kg, route intravenous", "conditions": "in vivo, read-out: Vdss"}, "[21]": {"test": "Volume of distribution at steady state in adult human with hepatic impairment at 6 mg/kg, iv administered as single dose 30 mins infusion", "assay_type": "ADME, organism-based", "design": "dose 6 mg/kg, route intravenous", "conditions": "in vivo, read-out: Vdss"}, "[22]": {"test": "Volume of distribution at steady state in morbidly obese human at 4 mg/kg, iv administered as single dose 30 mins infusion", "assay_type": "ADME, organism-based", "design": "dose 4 mg/kg, route intravenous", "conditions": "in vivo, read-out: Vdss"}, "[23]": {"test": "Clearance in young healthy human at 4 mg/kg, iv administered as single dose 30 mins infusion", "assay_type": "ADME, organism-based", "design": "dose 4 mg/kg, route intravenous", "conditions": "in vivo"}, "[24]": {"test": "Half life in adult human subjects at 6 mg/kg, iv administered as single dose 30 mins infusion", "assay_type": "ADME, organism-based", "design": "dose 6 mg/kg, route intravenous", "conditions": "in vivo"}, "[25]": {"test_system": "Homo sapiens", "test": "Unbound clearance in healthy human at 8 mg/kg, iv administered as 30 mins infusion every 24 hrs measured on day 14", "assay_type": "ADME, organism-based", "design": "dose 8 mg/kg, route intravenous", "conditions": "in vivo"}, "[26]": {"test_system": "Homo sapiens", "test": "Unbound clearance in healthy human at 8 mg/kg, iv administered as 30 mins infusion every 24 hrs measured on day 7", "assay_type": "ADME, organism-based", "design": "dose 8 mg/kg, route intravenous", "conditions": "in vivo"}, "[27]": {"test": "Clearance in healthy human subjects at 6 mg/kg, iv administered as 30 mins infusion every 24 hrs measured on days 1-3", "assay_type": "ADME, organism-based", "design": "dose 6 mg/kg, route intravenous", "conditions": "in vivo"}, "[28]": {"test": "Half life in healthy human at 4 mg/kg, iv administered as 30 mins infusion every 24 hrs measured on day 7", "assay_type": "ADME, organism-based", "design": "dose 4 mg/kg, route intravenous", "conditions": "in vivo"}, "[29]": {"test": "AUC (0 to tau) in healthy human subjects at 6 mg/kg, iv administered as 30 mins infusion every 24 hrs measured on days 1-3", "assay_type": "ADME, organism-based", "design": "dose 6 mg/kg, route intravenous", "conditions": "plasma"}}}
{"smiles": "CCCCCCCCCC(=O)N[C@@H](Cc1c[nH]c2ccccc12)C(=O)N[C@H](CC(N)=O)C(=O)N[C@@H](CC(=O)O)C(=O)N[C@@H]1C(=O)NCC(=O)N[C@@H](CCCN)C(=O)N[C@@H](CC(=O)O)C(=O)N[C@H](C)C(=O)N[C@@H](CC(=O)O)C(=O)NCC(=O)N[C@H](CO)C(=O)N[C@@H]([C@H](C)CC(=O)O)C(=O)N[C@@H](CC(=O)c2ccccc2N)C(=O)O[C@@H]1C", "values": [{"measurement": "concentration at 24 h", "setting": "[1]", "value": "< 3.3", "unit": "µg/mL"}, {"measurement": "Cmax", "setting": "[2]", "value": 114, "unit": "µg/mL"}, {"measurement": "Cmax", "setting": "[3]", "value": 53.2, "unit": "µg/mL"}, {"measurement": "fraction unbound at 7 day", "setting": "[4]", "value": 0.09}, {"measurement": "fraction unbound at 2 h", "setting": "[5]", "value": 0.063}, {"measurement": "Vd", "setting": "[6]", "value": 0.0983, "unit": "L/kg"}, {"measurement": "Vd", "setting": "[7]", "value": 0.101, "unit": "L/kg"}, {"measurement": "Vd", "setting": "[8]", "value": 0.101, "unit": "L/kg"}, {"measurement": "Vd", "setting": "[9]", "value": 0.111, "unit": "L/kg"}, {"measurement": "AUC(0-inf)", "setting": "[10]", "value": 598, "unit": "µg·h/mL"}, {"measurement": "AUC(0-inf)", "setting": "[11]", "value": 419, "unit": "µg·h/mL"}, {"measurement": "AUC(0-inf)", "setting": "[12]", "value": 301, "unit": "µg·h/mL"}, {"measurement": "AUC(0-inf)", "setting": "[13]", "value": 773, "unit": "µg·h/mL"}, {"measurement": "AUC(0-inf)", "setting": "[14]", "value": 1130, "unit": "µg·h/mL"}, {"measurement": "AUC(0-inf)", "setting": "[15]", "value": 747, "unit": "µg·h/mL"}, {"measurement": "Cmax", "setting": "[16]", "value": 139, "unit": "µg/mL"}, {"measurement": "Cmax", "setting": "[17]", "value": 57.8, "unit": "µg/mL"}, {"measurement": "dose excreted at 0.5 h", "setting": "[18]", "value": 42.7, "unit": "%"}, {"measurement": "MRT", "setting": "[19]", "value": 15.9, "unit": "h"}, {"measurement": "Vd", "setting": "[20]", "value": 0.08, "unit": "L/kg"}, {"measurement": "Vd", "setting": "[21]", "value": 0.08, "unit": "L/kg"}, {"measurement": "Vd", "setting": "[22]", "value": 0.09, "unit": "L/kg"}, {"measurement": "clearance", "setting": "[23]", "value": 0.0151, "unit": "L/h/kg"}, {"measurement": "half-life", "setting": "[24]", "value": 9.44, "unit": "h"}, {"measurement": "CL", "setting": "[25]", "value": 0.0447, "unit": "L/h/kg"}, {"measurement": "CL", "setting": "[26]", "value": 0.0409, "unit": "L/h/kg"}, {"measurement": "clearance", "setting": "[27]", "value": 0.00947, "unit": "L/h/kg"}, {"measurement": "half-life", "setting": "[28]", "value": 8.1, "unit": "h"}, {"measurement": "AUC tau", "setting": "[29]", "value": 645, "unit": "µg·h/mL"}]}
